Measured values as given in ChEMBL document CHEMBL3813679, “DARC: Mapping Surface Topography by Ray-Casting for Effective Virtual Screening at Protein Interaction Sites” (J Med Chem, 2016).
The source made the active and inactive calls. The calls are words filed in the database; no cut-off is given here.

Columns and labels:
[1] = biological target: T1, Induced myeloid leukemia cell differentiation protein Mcl-1 (Homo sapiens, UniProt Q07820); test: biochemical
[2] = biological target: T1, Induced myeloid leukemia cell differentiation protein Mcl-1; test: Reversible binding affinity to PEST and transmembrane regions lacking N-terminal His6/MBP-tagged human MCl1 (172 to 327 residues) expressed in Escherichia coli Rosetta2(2DE3) pLysS cells at 50 uM measured for 300 secs by bio-layer interferometry
[3] = biological target: T1, Induced myeloid leukemia cell differentiation protein Mcl-1; test: Binding affinity to PEST and transmembrane regions lacking N-terminal His6/MBP-tagged human MCl1 (172 to 327 residues) expressed in Escherichia coli Rosetta2(2DE3) pLysS cells assesed as inhibition of protein interaction with carboxyfluorescein-labeled 26-mer Noxa peptide at 15 nM to 250 uM by fluorescence polarization assay in presence of CHAPS
Outline: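 Competition fluorescence polarization assay measuring displacement of a […] cognate (Noxa) peptide from Mcl-1. Polarization was read across a dose series of test compound. Buffer contained 0.1% CHAPS to rule out compound aggregation. Ki values were derived from the competition data.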

T1 sequence (Q07820 whole entry, the tested form may be a part): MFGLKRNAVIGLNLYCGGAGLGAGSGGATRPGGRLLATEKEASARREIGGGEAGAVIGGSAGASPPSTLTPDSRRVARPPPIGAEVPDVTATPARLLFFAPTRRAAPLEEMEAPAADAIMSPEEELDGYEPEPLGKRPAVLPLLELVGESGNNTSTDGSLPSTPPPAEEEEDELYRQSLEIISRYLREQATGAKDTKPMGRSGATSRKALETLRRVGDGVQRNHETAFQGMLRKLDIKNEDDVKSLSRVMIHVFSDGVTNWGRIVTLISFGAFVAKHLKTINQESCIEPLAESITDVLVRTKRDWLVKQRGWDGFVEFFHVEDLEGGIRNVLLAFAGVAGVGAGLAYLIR

Row | SMILES | Ki [1] [µM] | also measured
1 | COc1ccc(C(=O)/C=C/c2ccc(O)c(F)c2)c(OC)c1OC | 28 | –
2 | COc1cc(O)c(C(=O)/C=C/c2ccc(C(F)(F)F)cc2)c(OC)c1OC | > 50 | –
3 | COc1cc(O)c(C(=O)/C=C/c2ccccc2[N+](=O)[O-])c(OC)c1OC | > 50 | –
4 | COc1ccc(/C=C/C(=O)c2ccc(O)cc2)c(O)c1 | > 50 | –
5 | O=C(/C=C/c1ccncc1)c1ccc(O)cc1 | > 50 | –
6 | COc1ccc(/C=C/C(=O)c2ccc(O)cc2)cc1 | > 50 | –
7 | COc1cc2oc(-c3ccc(C(F)(F)F)cc3)cc(=O)c2c(OC)c1OC | > 50 | –
8 | COc1cc(C(=O)/C=C/c2ccc(O)cc2)c(O)c(OC)c1OC | 40 | –
9 | COc1cc(C(=O)/C=C/c2ccc3c(c2)OCO3)c(O)c(OC)c1OC | > 50 | –
10 | COc1cc(/C=C/C(=O)c2ccc(OC)c(OC)c2OC)cc(Cl)c1O | 2 | –
11 | COc1ccc(C(=O)/C=C/c2ccc(O)cc2)cc1 | > 50 | –
12 | COc1cc(O)c(C(=O)/C=C/c2ccc([N+](=O)[O-])cc2)c(OC)c1OC | > 50 | –
13 | C[C@@]12CC[C@@H]3[C@H](CCC4=CC(=O)CC[C@H]43)[C@H]1CC[C@H]2OC1(O)C(=O)c2ccccc2C1=O | 12 | Activity [2]: Active; inhibition [3]: Active
14 | Cc1c(/C=N/N2C=Nc3c([nH]c4ccccc34)C2)c(=O)oc2c3c4c(cc12)CCCN4CCC3 | – | Activity [2]: Active; inhibition of Noxa peptide binding (active/inactive call) [3]: Active
15 | O=C(/C=C/c1cc(F)c(O)c(Cl)c1)c1ccncc1 | > 50 | –
16 | COc1ccc(/C=C/C(=O)c2cc(OC)c(OC)c(OC)c2O)cc1 | > 50 | –

Row | SMILES | Ki [1] [µM] | also measured
17 | COc1ccc(C(=O)/C=C/c2cc(Cl)c(O)c(OC)c2)cc1 | 10 | –
18 | O=C(/C=C/c1cc(F)c(O)c(F)c1)c1ccc2c(c1)CCO2 | > 50 | –
19 | O=C(/C=C/c1ccc(O)c(F)c1)c1ccc2c(c1)CCO2 | > 50 | –
20 | c1cc2c(cc1[C@H]1OC[C@H]3[C@H]1CO[C@H]3c1ccc3c(c1)OCO3)OCO2 | 7 | Activity [2]: Active; inhibition of Noxa peptide binding (active/inactive call) [3]: Active
21 | COc1ccc(C(=O)/C=C/c2cccc(F)c2O)cc1 | 20 | –
22 | COc1cc2oc(-c3ccc(N)cc3)cc(=O)c2c(OC)c1OC | > 50 | –
23 | O=C(/C=C/c1ccc(O)cc1)c1ccc2c(c1)CCO2 | > 50 | –
24 | COc1ccc(C(=O)/C=C/c2cc(F)c(O)c(Cl)c2)cc1 | 7 | –
25 | COc1cc2oc(-c3ccccc3[N+](=O)[O-])cc(=O)c2c(OC)c1OC | > 50 | –
26 | COc1ccc(C(=O)/C=C/c2ccncc2)c(O)c1 | > 50 | –
27 | COc1ccc(C(=O)/C=C/c2cc(F)c(O)c(Cl)c2)c(OC)c1OC | 3 | –
28 | COc1cc2oc(-c3ccccc3N)cc(=O)c2c(OC)c1OC | > 50 | –
29 | COc1cc(C(=O)/C=C/c2ccc([N+](=O)[O-])cc2)c(O)c(OC)c1OC | > 50 | –
30 | COc1cc(O)c(C(=O)/C=C/c2ccc(O)c(OC)c2)c(OC)c1 | 21 | Activity [2]: Active; inhibition of Noxa peptide binding (active/inactive call) [3]: Active
31 | COc1cc(C(=O)/C=C/c2ccc(C(F)(F)F)cc2)c(O)c(OC)c1OC | > 50 | –
